In ChEMBL document CHEMBL2417409 (Eur J Med Chem, 2013) one finds inhibition, IC50 and Ki data, which are given here for 18 compounds.

Assay [1] has as its target Sucrase-isomaltase, intestinal (Rattus norvegicus) (UniProt P23739). Nature of the assay: Inhibition of rat intestine sucrase using sucrose as substrate at 10 mg/ml incubated for 10 mins prior to substrate addition measured after 40 mins by glucose oxidase colorimetric method.
The target of assay [2] is T1, Sucrase-isomaltase, intestinal (Rattus norvegicus, UniProt P23739). Nature of the assay: Inhibition of rat intestine sucrase using sucrose as substrate incubated for 10 mins prior to substrate addition measured after 40 mins by glucose oxidase colorimetric method. Put shortly:
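Crude enzyme from centrifuged (12,000 g, 30 min) intestinal supernatant containing both maltase and sucrase. Test compound (1 mg/mL stock, DMSO) preincubated with enzyme at 37 C for 10 min. Substrate in 0.1 M phosphate buffer pH 6.9 (maltose 0.58 mM or sucrose 20 mM) added, then 40 min at 37 C. Quenched at 80 C for 15 min. Released glucose measured by glucose oxidase kit.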

Assay [3] concerns Radical scavenging activity. Description: Antioxidant activity assessed as DPPH radical scavenging activity at 10 mg/ml after 15 mins by spectrophotometry. It is filed as functional. In outline:
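Sample (10 µL at 0.1, 1.0 or 10.0 mg/mL) mixed with 0.1 mM DPPH in methanol (150 µL), kept in the dark at room temperature on a shaker for 15 min. Percentage scavenging = [(A0 − A1)/A0] × 100, with A0 and A1 the absorbance without and with sample.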
For orientation: The DPPH test is a chemical assay of radical scavenging.

For the next assay, the system named is Saccharomyces cerevisiae. Nature of the assay: Inhibition of yeast type 1 alpha-glucosidase using PNPG as substrate at 10 mg/ml incubated for 10 mins prior to substrate addition measured after 20 mins by spectrophotometry.
The target of assay [4] is T1, Sucrase-isomaltase, intestinal. Nature of the assay: Non-competitive inhibition of rat intestine sucrase using sucrose as substrate by Lineweaver-Burk plot analysis. Put shortly: (§1)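 Same maltase/sucrase reactions, with activity held at 0.45 (maltase) and 0.09 (sucrase) U/mg protein. Inhibitor 0 to 20.4 mM against substrate 1.0 to 20.0 mM. Vmax and Km obtained from Lineweaver–Burk intercepts and slopes. Ki (EI) from a secondary plot of slope versus inhibitor concentration; Ki′ (ESI) from a secondary plot of intercept versus inhibitor concentration.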

Assay [5] relates to Radical scavenging activity. Description: Antioxidant activity assessed as DPPH radical scavenging activity after 15 mins by spectrophotometry. The assay is classed as functional. In outline:
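Sample (10 µL at 0.1, 1.0 or 10.0 mg/mL) mixed with 0.1 mM DPPH in methanol (150 µL), kept in the dark at room temperature on a shaker for 15 min. Absorbance read at 517 nm. Percentage scavenging = [(A0 − A1)/A0] × 100, with A0 and A1 the absorbance without and with sample.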

Assay [6] deals with T1, Sucrase-isomaltase, intestinal. Nature of the assay: Competitive inhibition of rat intestine sucrase using sucrose as substrate by Lineweaver-Burk plot analysis. In outline:
as §1

Assay [7] deals with Maltase-glucoamylase, intestinal (Rattus norvegicus). Nature of the assay: Inhibition of rat intestine maltase using maltose as substrate at 10 mg/ml incubated for 10 mins prior to substrate addition measured after 40 mins by glucose oxidase colorimetric method.
Assay [8] can be described thus: Inhibition of yeast type 1 alpha-glucosidase using PNPG as substrate incubated for 10 mins prior to substrate addition measured after 20 mins by spectrophotometry. Set-up: species or system Saccharomyces cerevisiae.

SMILES strings stand for the structures. Where only a bound is given, the exact number is not on record here.

T1 sequence (P23739 1-1013 limits assumed): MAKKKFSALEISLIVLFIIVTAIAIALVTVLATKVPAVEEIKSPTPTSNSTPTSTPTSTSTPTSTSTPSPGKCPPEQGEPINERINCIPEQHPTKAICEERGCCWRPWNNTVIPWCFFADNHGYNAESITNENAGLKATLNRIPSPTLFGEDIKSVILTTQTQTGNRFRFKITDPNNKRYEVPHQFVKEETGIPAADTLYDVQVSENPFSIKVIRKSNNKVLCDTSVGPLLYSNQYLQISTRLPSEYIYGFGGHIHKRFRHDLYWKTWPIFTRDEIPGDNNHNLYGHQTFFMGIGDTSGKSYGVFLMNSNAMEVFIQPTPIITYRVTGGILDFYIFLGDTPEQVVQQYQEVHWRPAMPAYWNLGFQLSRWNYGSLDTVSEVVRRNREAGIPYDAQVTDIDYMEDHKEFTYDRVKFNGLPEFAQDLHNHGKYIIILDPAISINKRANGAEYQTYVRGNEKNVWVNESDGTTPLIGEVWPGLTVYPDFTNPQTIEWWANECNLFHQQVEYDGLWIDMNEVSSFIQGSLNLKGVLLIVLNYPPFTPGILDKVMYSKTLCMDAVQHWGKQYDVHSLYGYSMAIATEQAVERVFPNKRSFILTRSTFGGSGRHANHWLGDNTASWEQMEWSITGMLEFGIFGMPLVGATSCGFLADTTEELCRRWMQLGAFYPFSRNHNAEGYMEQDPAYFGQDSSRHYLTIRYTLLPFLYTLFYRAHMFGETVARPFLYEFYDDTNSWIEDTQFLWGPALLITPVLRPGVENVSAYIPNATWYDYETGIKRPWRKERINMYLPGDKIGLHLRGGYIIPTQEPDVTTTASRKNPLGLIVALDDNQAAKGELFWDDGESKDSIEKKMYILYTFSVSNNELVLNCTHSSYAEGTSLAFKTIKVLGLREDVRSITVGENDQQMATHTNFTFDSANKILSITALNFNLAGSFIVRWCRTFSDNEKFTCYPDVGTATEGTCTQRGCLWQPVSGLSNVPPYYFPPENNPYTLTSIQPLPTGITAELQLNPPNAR
T1 sequence (P23739 1014-1841 limits assumed): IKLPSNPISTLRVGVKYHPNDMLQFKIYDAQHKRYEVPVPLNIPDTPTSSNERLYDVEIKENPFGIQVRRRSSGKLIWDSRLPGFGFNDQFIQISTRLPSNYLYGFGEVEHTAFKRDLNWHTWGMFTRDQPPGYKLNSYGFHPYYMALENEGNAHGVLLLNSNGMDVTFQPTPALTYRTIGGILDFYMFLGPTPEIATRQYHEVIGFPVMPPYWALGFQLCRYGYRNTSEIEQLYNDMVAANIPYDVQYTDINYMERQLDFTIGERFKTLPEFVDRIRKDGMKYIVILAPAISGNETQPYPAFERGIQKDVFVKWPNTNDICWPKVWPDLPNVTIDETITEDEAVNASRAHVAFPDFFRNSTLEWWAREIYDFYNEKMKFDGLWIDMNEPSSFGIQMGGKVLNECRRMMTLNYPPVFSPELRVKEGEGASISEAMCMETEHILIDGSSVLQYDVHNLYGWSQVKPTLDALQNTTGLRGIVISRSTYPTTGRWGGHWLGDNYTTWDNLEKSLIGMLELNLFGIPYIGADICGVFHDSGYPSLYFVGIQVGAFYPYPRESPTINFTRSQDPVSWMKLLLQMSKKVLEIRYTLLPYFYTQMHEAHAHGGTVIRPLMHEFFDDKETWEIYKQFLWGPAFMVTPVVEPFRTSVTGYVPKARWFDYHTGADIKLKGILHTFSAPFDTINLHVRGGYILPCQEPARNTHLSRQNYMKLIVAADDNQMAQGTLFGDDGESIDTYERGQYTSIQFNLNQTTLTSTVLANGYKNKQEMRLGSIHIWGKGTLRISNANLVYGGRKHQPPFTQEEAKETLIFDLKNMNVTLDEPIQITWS
Sucrase-isomaltase, intestinal (Rattus norvegicus), sequence (P23739 1-1013 limits assumed): as the sequence (P23739 1-1013 limits assumed) above
Sucrase-isomaltase, intestinal (Rattus norvegicus), sequence (P23739 1014-1841 limits assumed): as the sequence (P23739 1014-1841 limits assumed) above

As to `COc1cccc(/C=C/C(=O)O[C@@H]2C[C@@H](O)[C@H](O)[C@@H](O)[C@H]2O)c1`, in assay [1], the inhibition was less than 30%.

Compound `COc1cc(/C=C/C(=O)O[C@@H]2C[C@@H](O)[C@H](O)[C@@H](O)[C@H]2O)ccc1O` registered an IC50 in assay [2] of 67.2 µM. The figures for the inhibition (in assay [3]; in the assay on Saccharomyces cerevisiae) were less than 50% and less than 30%, respectively.

For `COc1ccc(/C=C/C(=O)O[C@@H]2C[C@@H](O)[C@H](O)[C@@H](O)[C@H]2O)cc1O`, in assay [2], half-maximal inhibition (IC50) was put at 53 µM. Further, the inhibition was less than 50% in [3] and less than 30% in the assay with Saccharomyces cerevisiae.

In the case of `COc1cccc(/C=C/C(=O)O[C@H]2C[C@@H](O)[C@H](O)[C@@H](O)[C@H]2O)c1`, the inhibition in assay [1] was less than 30%.

For the compound `O=C(/C=C/c1ccc(O)c(O)c1)O[C@@H]1C[C@@H](O)[C@H](O)[C@@H](O)[C@H]1O`, the Ki in assay [4] turned out to be 47.5 µM; in [6] it was 22.4 µM. For the same compound, the figures for the IC50 in assay [2] and in assay [5] were 43.6 µM and 110 µM, respectively. This compound also registered an inhibition in the assay with Saccharomyces cerevisiae of less than 30%.

With `O=C(/C=C/c1ccc(O)c(O)c1)O[C@H]1C[C@@H](O)[C@H](O)[C@@H](O)[C@H]1O`, the IC50 in [2] is 954 µM. In addition, the figures for the inhibition (in assay [3]; in the assay on Saccharomyces cerevisiae) were less than 50% and less than 30%, respectively.

On to `COc1ccc(/C=C/C(=O)O[C@H]2C[C@@H](O)[C@H](O)[C@@H](O)[C@H]2O)cc1`, for which the inhibition in assay [1] is less than 30%; in assay [3], less than 50%; with Saccharomyces cerevisiae, less than 30%; in [7], less than 30%.

In assay [1], `COc1ccc(/C=C/C(=O)O[C@@H]2C[C@@H](O)[C@H](O)[C@@H](O)[C@H]2O)cc1OC` returned an inhibition of less than 30%.

For the compound `COc1ccc(/C=C/C(=O)O[C@H]2C[C@@H](O)[C@H](O)[C@@H](O)[C@H]2O)cc1OC`, the inhibition in assay [1] was less than 30%.

In the case of `COc1ccc(O)c(C(C)(C)C)c1.COc1ccc(O)cc1C(C)(C)C` [BUTYLATED HYDROXYANISOLE], the IC50 in assay [5] amounted to 0.1 µM.

`COc1ccccc1/C=C/C(=O)O[C@@H]1C[C@@H](O)[C@H](O)[C@@H](O)[C@H]1O` showed an inhibition in [1] of less than 30%.

Take `O=C(O)/C=C/c1ccc(O)c(O)c1` [CAFFEIC ACID]: the IC50 in assay [2] stood at 87.4 µM; in assay [5], 150 µM. This compound displayed an inhibition in the assay with Saccharomyces cerevisiae of less than 30%.

Regarding `COc1cc(/C=C/C(=O)O[C@@H]2C[C@@H](O)[C@H](O)[C@@H](O)[C@H]2O)cc(OC)c1OC`, the inhibition was less than 30% in assay [1], less than 50% in assay [3], less than 30% in the assay with Saccharomyces cerevisiae and less than 30% in [7].

Turning to `COc1cc(/C=C/C(=O)O[C@H]2C[C@@H](O)[C@H](O)[C@@H](O)[C@H]2O)ccc1O`, in assay [2], the IC50 was 171 µM. The inhibition in [3] was less than 50%; in the assay with Saccharomyces cerevisiae, less than 30%.

On to `COc1ccccc1/C=C/C(=O)O[C@H]1C[C@@H](O)[C@H](O)[C@@H](O)[C@H]1O`, for which the inhibition in assay [1] is less than 30%.

In the case of `COc1ccc(/C=C/C(=O)O[C@H]2C[C@@H](O)[C@H](O)[C@@H](O)[C@H]2O)cc1O`, in assay [2], the IC50 turned out to be 805 µM. Further, the inhibition in [3] was less than 50%; with Saccharomyces cerevisiae it was less than 30%.

With `C[C@H]1O[C@H](O[C@H]2[C@H](O)[C@@H](O)[C@@H](O[C@H]3[C@H](O)[C@@H](O)C(O)O[C@@H]3CO)O[C@@H]2CO)[C@H](O)[C@@H](O)[C@@H]1N[C@H]1C=C(CO)[C@@H](O)[C@H](O)[C@H]1O` (stereo partly drawn) [ACARBOSE], inhibition in [8] was half-maximal at 404 µM (IC50).

For `COc1ccc(/C=C/C(=O)O[C@@H]2C[C@@H](O)[C@H](O)[C@@H](O)[C@H]2O)cc1`, the inhibition in [1] was less than 30%; in [3], less than 50%; with Saccharomyces cerevisiae it was less than 30%; in [7], less than 30%.

The inhibition is the relative decrease from the control value, in per cent. One may read the IC50 as the concentration needed to halve the response being measured. The term Ki denotes the equilibrium dissociation constant of an inhibitor or competing ligand from its target.
